Measurements reported in ChEMBL document CHEMBL1123626, “Novel irreversible ligands specific for "peripheral" type benzodiazepine receptors: (+/-)-, (+)-, and (-)-1-(2-chlorophenyl)-N-(1-methylpropyl)-N- (2-isothiocyanatoethyl)-3-isoquinolinecarboxamide and 1-(2-isothiocyanatoethyl)-7-chloro-1,3-dihydro-5-(4-chlorophenyl )-2H-1,4-benzodiazepin-2-one” (J Med Chem, 1987).

What was measured:
[1] = Inhibition of [3H]-PK 11195 binding to Peripheral Benzodiazepine Receptor of rat kidney tissue (50 mg protein)
[2] = Inhibition of [3H]-Ro- 5-4864 binding to Peripheral Benzodiazepine Receptor of rat brain (255 mg protein)
[3] = Inhibition of [3H]-Ro- 5-4864 binding to Peripheral Benzodiazepine Receptor of rat kidney (62 mg protein)
[4] = Inhibition of [3H]-PK 11195 binding to Peripheral Benzodiazepine Receptor of rat brain tissue (263 mg protein)
[5] = Inhibition of [3H]-PK 11195 binding to Peripheral Benzodiazepine Receptor of rat brain tissue (110 mg protein)
In short: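 Brain membrane binding used 1 nM tritiated radioligand, with six inhibitor concentrations each run in triplicate. Protein per assay was as specified. IC50 in nmol/L and pseudo Hill coefficient are reported as means of two independent experiments.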

[6] = Inhibition of [3H]-PK 11195 binding to Peripheral Benzodiazepine Receptor of rat kidney tissue (22 mg protein)
In short: (§1)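 Kidneys from male Sprague-Dawley rats (150-200 g), decapitated, were decapsulated, minced, and homogenized in ice-cold 50 mM potassium phosphate (pH 7.0). The homogenate was spun at 23000 g for 20 min at 4 °C and the pellet resuspended. Tritiated radioligand was used at 1 nM against six inhibitor concentrations in triplicate. IC50 and pseudo Hill coefficient are given as means of two experiments.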

[7] = Inhibition of [3H]-Ro- 5-4864 binding to Peripheral Benzodiazepine Receptor of rat kidney (110 mg protein)
In short: as §1

[8] = Inhibition of [3H]-Ro- 5-4864 binding to Peripheral Benzodiazepine Receptor of rat kidney (22 mg protein)
In short: as §1

[9] = Inhibition of [3H]-PK 11195 binding to Peripheral Benzodiazepine Receptor of rat kidney tissue (110 mg protein)
In short: as §1

Compound	IC50 [1] [nM l-1]	IC50 [2] [nM l-1]	IC50 [3] [nM l-1]	IC50 [4] [nM l-1]	IC50 [5] [nM l-1]	IC50 [6] [nM l-1]	IC50 [7] [nM l-1]	IC50 [8] [nM l-1]	IC50 [9] [nM l-1]
O=C1CN=C(c2ccc(Cl)cc2)c2cc(Cl)ccc2N1CCN=C=S	1.2	2.1	1.2	2.1					
CCC(C)N(CCN=C=S)C(=O)c1cc2ccccc2c(-c2ccccc2Cl)n1 (single isomer, unassigned; (-))					10	3.9	6.3	2.9	
CCC(C)N(CCN=C=S)C(=O)c1cc2ccccc2c(-c2ccccc2Cl)n1 (racemic)	2.9	3	2	15					
CCC(C)N(CCN=C=S)C(=O)c1cc2ccccc2c(-c2ccccc2Cl)n1 (stereo in doubt; 11b)						1.6	2.9	1.2	3.5
